ChEMBL document CHEMBL1137002, “Synthesis and electrochemistry of 2-ethenyl and 2-ethanyl derivatives of 5-nitroimidazole and antimicrobial activity against Giardia lamblia” (J Med Chem, 2009)
pEC50, pIC50: −log10 of the molar value. Activity calls are given as the source filed them. No cut-off for these calls is given here.

Assays:
Giardia intestinalis [1] = test: Antigiardial activity against Giardia lamblia trophozoites isolates after 2 days by bactiter-glo viability assay; type: functional, organism-based; conditions: Giardia duodenalis, 48 h; for EC50: read-out: pEC50 (converted); for pEC50: read-out: EC50
HeLa = test: Cytotoxicity against human HeLa cells after 2 days by Alamar blue assay; type: cell-based; conditions: 48 h
[2] = Therapeutic index, ratio of IC50 for human HeLa cells to EC50 for Giardia lamblia trophozoites isolates; type: cell-based; conditions: read-out: Ratio IC50/EC50
Giardia intestinalis [3] = test: Antigiardial activity against metronidazole-resistant Giardia lamblia isolate 713 trophozoite after 2 days by bactiter-glo viability assay; type: functional, organism-based; conditions: Giardia duodenalis, isolate 713, 48 h
Method in brief: (§1)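 Trophozoites from mid-log cultures in TYI-S-33 with 10% bovine serum and 1 mg/mL bovine bile, grown anaerobically. Mz-resistant lines kept on 50 μM Mz but grown without it for 2–3 days beforehand. 1000–2000 cells/well, 1:3 serial dilutions, final 20 μM to 0.4 nM. 2 days at 37 °C anaerobically. ATP luminescence read-out. EC50 taken by graphic extrapolation of concentration–response curves. Mean ± SE of three experiments.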

Giardia intestinalis [4] = test: Antigiardial activity against metronidazole-sensitive Giardia lamblia isolate 713 trophozoite after 2 days by bactiter-glo viability assay; type: functional, organism-based; conditions: Giardia duodenalis, isolate 713, 48 h; method in brief: as §1
Giardia intestinalis [5] = test: Antigiardial activity against metronidazole-resistant Giardia lamblia isolate 106 trophozoite after 2 days by bactiter-glo viability assay; type: functional, organism-based; conditions: Giardia duodenalis, isolate 106, 48 h; method in brief: as §1
Giardia intestinalis [6] = test: Antigiardial activity against metronidazole-sensitive Giardia lamblia isolate 106 trophozoite after 2 days by bactiter-glo viability assay; type: functional, organism-based; conditions: Giardia duodenalis, isolate 106, 48 h; method in brief: as §1
Giardia intestinalis [7] = test: Antigiardial activity against Giardia lamblia GS/M trophozoites infected in C57BL/6 mouse assessed as reduction in live trophozoite number in small intestine at 10 mg/kg, po administered as 5 doses for 3 days relative to control; type: functional; conditions: for Activity: Giardia duodenalis
Method in brief: (§2)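 Adult C57BL/6 mice infected orally with G. lamblia GS/M trophozoites; from 2 days post-infection, five oral gavage doses over 3 days (10 or 2 mg/kg), with controls given methylcellulose/PBS vehicle. Day 5: whole small intestine opened, placed in PBS on ice 10 min, shaken, and live trophozoites counted by hemocytometer under phase contrast. Mean ± SE of 3–7 animals; t test versus vehicle controls, p < 0.05.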

Giardia intestinalis [8] = test: Antigiardial activity against Giardia lamblia GS/M trophozoites infected in C57BL/6 mouse assessed as reduction in live trophozoite number in small intestine at 2 mg/kg, po administered as 5 doses for 3 days; type: functional, organism-based; set-up: dose 2 mg/kg; conditions: Giardia duodenalis; method in brief: as §2
Mus musculus = test: Toxicity in C57BL/6 mouse at 10 mg/kg, po after 3 days; type: organism-based; set-up: dose 10 mg/kg, route oral; conditions: in vivo, 72 h
Method in brief: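 G. lamblia GS/M-infected adult C57BL/6 mice were watched for clinically observable untoward effects across the 3-day treatment period, which consisted of five oral gavage doses at 10 mg/kg in methylcellulose/PBS given from day 2 after infection.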

Giardia intestinalis [9] = test: Antigiardial activity against Giardia lamblia GS/M trophozoites infected in C57BL/6 mouse assessed as parasite eradication in small intestine at 10 mg/kg, po administered as 5 doses for 3 days; type: functional, organism-based; set-up: dose 10 mg/kg; conditions: Giardia duodenalis; method in brief: as §2

Compound | EC50 (Giardia intestinalis [1]) [nM] | pIC50 (HeLa) | selectivity ratio [2] | pEC50 (Giardia intestinalis [3]) | pEC50 (Giardia intestinalis [4]) | pEC50 (Giardia intestinalis [5]) | pEC50 (Giardia intestinalis [6]) | Activity (Giardia intestinalis [7]) | Activity (Giardia intestinalis [8]) | Activity (Mus musculus) | pEC50 (Giardia intestinalis [1]) | fold change (FC) (Giardia intestinalis [7]) | Activity (Giardia intestinalis [9])
Cn1c([N+](=O)[O-])cnc1/C=C/c1cccc(Cl)c1 | 21.9 | 4.52 | 1380 |  |  |  |  |  |  |  |  |  | 
Cn1c([N+](=O)[O-])cnc1/C=C/c1cccc(Br)c1 | 46.8 | 4.06 | 1860 | 7.49 | 6.90 | 7.37 | 6.94 |  |  |  |  |  | 
Cn1c([N+](=O)[O-])cnc1/C=C/c1ccc(Br)cc1 | 49 | 4.14 | 1480 | 8.09 | 7.04 | 7.14 | 6.70 | inactive | inactive | Non-toxic |  |  | 
Cn1c([N+](=O)[O-])cnc1C(Br)C(Br)c1ccc(Br)cc1 (configuration not stated) | 347 | 5.10 | 23 | 6.74 | 6.32 | 6.67 | 5.54 |  |  |  |  |  | 
CC(=O)OC(c1ccc(Br)cc1)C(OC(C)=O)c1ncc([N+](=O)[O-])n1C (configuration not stated) | 224 |  | 436 |  |  |  |  |  |  |  |  |  | 
Cc1ccc(C(O)C(O)c2ncc([N+](=O)[O-])n2C)cc1 (configuration not stated) | 832 | < 4.00 | > 120 |  |  |  |  |  |  |  |  |  | 
Cn1c([N+](=O)[O-])cnc1/C=C/c1ccccc1I | 60.3 | < 4.00 | > 1660 |  |  |  |  |  |  |  |  |  | 
Cc1ccccc1/C=C/c1ncc([N+](=O)[O-])n1C | 69.2 |  | 1350 |  |  |  |  |  |  |  |  |  | 
Cc1ncc([N+](=O)[O-])n1CCO [METRONIDAZOLE] |  |  |  | 5.83 | 4.35 | 5.40 | 4.59 |  | inactive |  | 5.58 | 1000 | inactive
Cn1c([N+](=O)[O-])cnc1/C=C/c1ccc(Cl)cc1Cl | 234 | < 4.00 | > 427 |  |  |  |  |  |  |  |  |  | 
Cn1c([N+](=O)[O-])cnc1/C=C/c1ccc(OC(F)(F)F)cc1 | 741 | 4.08 | 112 |  |  |  |  |  |  |  |  |  | 
Cn1c([N+](=O)[O-])cnc1/C=C/c1cccc(F)c1 | 40.7 | < 4.00 | > 2460 | 7.59 | 6.91 | 7.51 | 7.03 | Active | Active | Non-toxic |  |  | Active
Cn1c([N+](=O)[O-])cnc1/C=C/c1cccc2ccccc12 |  | 4.00 | 1000 |  |  |  |  |  |  |  | 7.00 |  | 
Cc1cccc(/C=C/c2ncc([N+](=O)[O-])n2C)c1 | 39.8 | 4.51 | 776 |  |  |  |  |  |  |  |  |  | 
Cc1cc(C)c(/C=C/c2ncc([N+](=O)[O-])n2C)c(C)c1 | 339 |  | 32 | 6.64 | 5.89 | 6.69 | 6.37 |  |  |  |  |  | 
Cn1c([N+](=O)[O-])cnc1/C=C/c1ccsc1 | 97.7 | < 4.00 | > 1020 | 7.61 | 5.98 | 7.04 | 6.41 |  |  | Non-toxic |  |  | 
Cn1c([N+](=O)[O-])cnc1/C=C/c1ccco1 | 33.9 |  | 2750 | 7.69 | 6.31 | 7.45 | 6.44 | Active |  | Non-toxic |  |  | Active
Cn1c([N+](=O)[O-])cnc1/C=C/c1ccccc1 | 38.9 | < 4.00 | > 2570 | 7.69 | 6.28 | 7.26 | 6.40 | Active |  | Non-toxic |  |  | Active
Cn1c([N+](=O)[O-])cnc1/C=C/c1ccc2c(c1)OCO2 | 69.2 | 4.13 | 1070 |  |  |  |  |  |  |  | 7.16 |  | 

Compound | EC50 (Giardia intestinalis [1]) [nM] | pIC50 (HeLa) | selectivity ratio [2] | pEC50 (Giardia intestinalis [3]) | pEC50 (Giardia intestinalis [4]) | pEC50 (Giardia intestinalis [5]) | pEC50 (Giardia intestinalis [6]) | Activity (Giardia intestinalis [7]) | Activity (Giardia intestinalis [8]) | Activity (Mus musculus) | pEC50 (Giardia intestinalis [1]) | fold change (FC) (Giardia intestinalis [7]) | Activity (Giardia intestinalis [9])
Cn1c([N+](=O)[O-])cnc1/C=C/c1cccs1 | 81.3 | 4.04 | 1120 |  |  |  |  |  |  |  |  |  | 
Cn1ccnc1/C=C/c1ncc([N+](=O)[O-])n1C | 75.9 | 4.04 | 1200 | 7.29 | 5.93 | 7.06 | 6.60 | Active | Active | Non-toxic |  |  | Active
CC(=O)OC(c1ccc(C)cc1)C(OC(C)=O)c1ncc([N+](=O)[O-])n1C (configuration not stated) | 316 | < 4.00 | > 319 | 6.76 | 5.29 | 6.29 | 5.51 |  |  |  |  |  | 
COc1ccc(/C=C/c2ncc([N+](=O)[O-])n2C)c(OC)c1OC | 617 | < 4.00 | > 162 |  |  |  |  |  |  |  |  |  | 
COc1cccc(/C=C/c2ncc([N+](=O)[O-])n2C)c1 | 155 | < 4.00 | > 646 |  |  |  |  |  |  |  |  |  | 
Cc1ccc(CCc2ncc([N+](=O)[O-])n2C)cc1 | 282 | < 4.00 | > 357 |  |  |  |  |  |  |  |  |  | 
Cn1c([N+](=O)[O-])cnc1/C=C/c1ccccc1Cl | 72.4 | < 4.00 | > 1380 | 7.52 | 6.94 | 7.22 | 6.60 |  |  |  |  |  | 
Cn1c([N+](=O)[O-])cnc1CCc1ccccc1 | 209 | < 4.00 | > 474 | 6.99 | 5.30 | 6.76 | 5.59 |  |  | Non-toxic |  |  | 
Cn1c([N+](=O)[O-])cnc1/C=C/c1ccccc1-c1ccccc1 | 851 | < 4.00 | > 117 | 6.46 | 5.34 | 6.27 | 5.91 |  |  |  |  |  | 
Cn1c([N+](=O)[O-])cnc1/C=C/c1ccc2ccccc2c1 | 60.3 |  | 1620 |  |  |  |  |  |  |  |  |  | 
Cn1c([N+](=O)[O-])cnc1/C=C/c1cccc(I)c1 | 93.3 |  | 339 |  |  |  |  |  |  |  |  |  | 
CCOC(OCC)c1ccc(/C=C/c2ncc([N+](=O)[O-])n2C)cc1 | 52.5 |  | 1860 | 7.49 | 6.15 | 7.19 | 6.70 |  |  |  |  |  | 
Cn1c([N+](=O)[O-])cnc1/C=C/c1ccc(Cl)cc1 | 52.5 | 4.04 | 1740 | 7.44 | 6.84 | 7.14 | 6.59 |  |  |  |  |  | 
Cn1c([N+](=O)[O-])cnc1C(O)C(O)c1ccc(Br)cc1 (configuration not stated) | 447 | 4.04 | 208 |  |  |  |  |  |  |  |  |  | 
Cn1c([N+](=O)[O-])cnc1CCc1ccc(Br)cc1 | 1150 |  | 85 |  |  |  |  |  |  |  | 5.94 |  | 
Cc1ccc(C(Br)C(Br)c2ncc([N+](=O)[O-])n2C)cc1 (configuration not stated) | 64.6 | 4.95 | 174 |  |  |  |  |  |  |  |  |  | 
Cc1ccc(/C=C/c2ncc([N+](=O)[O-])n2C)cc1 | 162 | < 4.00 |  |  |  |  |  |  |  |  |  |  | 
Cn1c([N+](=O)[O-])cnc1/C=C/c1ccccc1Br | 49 | 4.14 | 1480 | 7.74 | 6.93 | 7.38 | 6.55 |  |  |  |  |  | 
